Assay results reported in ChEMBL document CHEMBL3580660, “Synthesis and Biological Evaluation of Novel Olean-28,13β-lactams as Potential Antiprostate Cancer Agents” (J Med Chem, 2015).
The source made the active and inactive calls. The rule behind the calls is not given here.

How the values were obtained:
[1] = system: Mus musculus; assay: Acute toxicity in ICR mouse assessed as mortality at 640 mg/kg, oral gavage after 4 to 14 days; assay type: organism-based; conditions: in vivo
Procedure, shortened: (§1)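 ICR mice of both sexes, 7 weeks old, held under SPF conditions. Each got one gavage dose (800, 640, 512, 409.6 or 327.8 mg/kg) or vehicle, n = 8 per group. Deaths were recorded at 1 h, 4 h, 3 d and 4–14 d. Behaviour, water and food intake, body weight and activity were followed to day 14. LD50 given with 95% confidence limits.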

[2] = system: Mus musculus; assay: Toxicity in human DU145 cells xenografted in BALB/c mouse assessed as change in body weight at 17 mg/kg, oral gavage for 21 days relative to vehicle treated control; assay type: organism-based, DU-145; conditions: in vivo, 504 h
Procedure, shortened: (§2)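 Male BALB/c nude mice (6−8 weeks, 18−22 g) implanted subcutaneously on right axillary flank with 2 × 10^6 DU-145 cells in 0.1 mL saline. At 100 ± 30 mm3 tumors, randomized (n = 5/group) to daily gavage for 21 days; vehicle DMSO/Cremphor EL/PBS 1:1:8. Tumor volume every 3 days; tumors excised and weighed at end; TGI from mean tumor weights vs vehicle; body weight tracked.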

[3] = Antiproliferative activity against human H460 cells after 72 hrs by CCK8 assay; assay type: functional, cell-based; conditions: NCI-H460, 72 h
Procedure, shortened: (§3)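 CCK-8 assay: DU-145, H460, Bxpc-3, BEL-7404 and nontumor WPMY-1 cells seeded at 5 × 10^3 cells/well in 10% FCS DMEM overnight, then exposed in triplicate to 0.041−10 μM for 72 h. CCK-8 added for final 30 min, absorbance 450 nm; inhibition relative to medium-only controls after background subtraction; IC50 as concentration giving 50% inhibition.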

[4] = system: Mus musculus; assay: Acute toxicity in ICR mouse assessed as total mortality at 800 mg/kg, oral gavage up to 14 days; assay type: organism-based; conditions: in vivo, 336 h; procedure, shortened: as §1
[5] = target: Cytochrome P450 3A4 (Homo sapiens, UniProt P08684); assay: Inhibition of CYP3A4 in human liver microsomes using midazolam as substrate after 1 hr by LC-MS/MS analysis
[6] = Antiproliferative activity against human BxPC3 cells after 72 hrs by CCK8 assay; assay type: functional, cell-based; conditions: BXPC-3, 72 h; procedure, shortened: as §3
[7] = system: Mus musculus; assay: Acute toxicity in ICR mouse assessed as mortality at 327.8 mg/kg, oral gavage after 1 hr; assay type: organism-based; conditions: in vivo; procedure, shortened: as §1
[8] = Reduction in phosphorylated Akt protein expression in human DU145 cells at 0.08 to 0.32 uM after 24 hrs by Western blot analysis; assay type: functional, cell-based; conditions: DU-145
Procedure, shortened: (§4)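 DU-145 cells (5 × 10^5/well) in 10% FCS Ham's F-12K overnight, treated in duplicate with compound or vehicle 24 h; lysed (Tris pH 8, EGTA, NaCl, NP-40, Triton X-100), protein by BCA. Blots blocked in 5% milk, probed for AKT, p-AKT Ser473, mTOR, p-mTOR Ser2448, Bax, Bcl-2, β-actin; ECL detection, densitometry relative to control; three separate experiments.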

[9] = Acute toxicity in ICR mouse assessed as survival at 512 mg/kg, oral gavage on day 14; assay type: organism-based; conditions: in vivo; procedure, shortened: as §1
[10] = Acute toxicity in ICR mouse assessed as survival at 640 mg/kg, oral gavage on day 14; assay type: organism-based; conditions: in vivo; procedure, shortened: as §1
[11] = system: Mus musculus; assay: Acute toxicity in ICR mouse assessed as mortality at 327.8 mg/kg, oral gavage after 4 to 14 days; assay type: organism-based; conditions: in vivo; procedure, shortened: as §1
[12] = system: DU-145; assay: Induction of cell cycle arrest in human DU145 cells assessed as cells accumulation at G0/G1 phase at 0.08 uM after 24 hrs by propidium iodide staining-based flow cytometry (reference value: 54%); assay type: functional
[13] = target: Serine/threonine-protein kinase mTOR (Homo sapiens) (UniProt P42345); assay: Effect on mTOR protein expression in human DU145 cells at 0.08 to 0.32 uM after 24 hrs by Western blot analysis; assay type: functional, cell-based; conditions: DU-145; procedure, shortened: as §4
[14] = system: Mus musculus; assay: Acute toxicity in ICR mouse assessed as mortality at 409.6 mg/kg, oral gavage after 1 hr; assay type: organism-based; conditions: in vivo; procedure, shortened: as §1
[15] = system: Mus musculus; assay: Acute toxicity in ICR mouse assessed as mortality at 327.8 mg/kg, oral gavage after 3 days; assay type: organism-based; conditions: in vivo, 72 h; procedure, shortened: as §1
[16] = system: DU-145; assay: Induction of apoptosis in human DU145 cells assessed as reduction in Bcl2 expression at 0.08 to 0.32 uM after 24 hrs by Western blot analysis; assay type: functional, cell-based; procedure, shortened: as §4
[17] = system: Mus musculus; assay: Toxicity in human DU145 cells xenografted in BALB/c mouse assessed as change in body weight at 8.5 mg/kg, oral gavage for 21 days relative to vehicle treated control; assay type: organism-based, DU-145; conditions: in vivo, 504 h; procedure, shortened: as §2
[18] = Acute toxicity oral gavage treated in ICR mouse assessed as mortality measured up to 14 days; assay type: organism-based; conditions: in vivo; procedure, shortened: as §1
[19] = Antiproliferative activity against human Bel7404 cells after 72 hrs by CCK8 assay; assay type: functional, cell-based; conditions: BEL-7404, 72 h; procedure, shortened: as §3
[20] = system: DU-145; assay: Induction of cell cycle arrest in human DU145 cells assessed as cells accumulation at S phase at 0.08 uM after 24 hrs by propidium iodide staining-based flow cytometry (reference value: 24%); assay type: functional
[21] = system: Mus musculus; assay: Acute toxicity in ICR mouse assessed as mortality at 512 mg/kg, oral gavage after 4 to 14 days; assay type: organism-based; conditions: in vivo; procedure, shortened: as §1
[22] = system: Mus musculus; assay: Acute toxicity in ICR mouse assessed as mortality at 800 mg/kg, oral gavage after 4 to 14 days; assay type: organism-based; conditions: in vivo; procedure, shortened: as §1
[23] = Antiproliferative activity against human WPMY-1 cells after 72 hrs by CCK8 assay; assay type: functional, cell-based; conditions: WPMY-1, 72 h; procedure, shortened: as §3
[24] = system: DU-145; assay: Induction of cell cycle arrest in human DU145 cells assessed as cells accumulation at G2/M phase at 0.16 uM after 24 hrs by propidium iodide staining-based flow cytometry (reference value: 22%); assay type: functional
[25] = system: Mus musculus; assay: Acute toxicity in ICR mouse assessed as total mortality at […] mg/kg, oral gavage up to 14 days; assay type: organism-based; conditions: in vivo, 336 h; procedure, shortened: as §1
[26] = Half life in human liver microsomes by LC-MS/MS analysis; assay type: ADME
Procedure, shortened: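 Human liver microsomes at 0.2 mg/mL protein in 100 mM potassium phosphate−MgCl2 buffer pH 7.4, compound 5 μM with NADPH system at 37 °C; stopped with acetonitrile at 0, 5, 10, 15, 30, 60 min. After centrifugation, remaining compound quantified by LC−MS/MS to derive t1/2; mean ± SD.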

[27] = system: Mus musculus; assay: Acute toxicity in ICR mouse assessed as mortality at 640 mg/kg, oral gavage after 1 hr; assay type: organism-based; conditions: in vivo; procedure, shortened: as §1
[28] = system: Mus musculus; assay: Acute toxicity in ICR mouse assessed as mortality at 512 mg/kg, oral gavage after 1 hr; assay type: organism-based; conditions: in vivo; procedure, shortened: as §1
[29] = Apparent permeability across apical to basolateral side in human Caco2 cells at 0.5 uM measured after 30 mins by LC-MS/MS analysis; assay type: ADME, cell-based; conditions: Caco-2
Procedure, shortened: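 Caco2 monolayers (passages 20−40) grown 21 days at 37 °C, 5% CO2; integrity checked by TEER. Test drug 0.5 μM applied in triplicate, apical pH 6.8, basolateral pH 7.4, 37 °C for 30 min, A→B and B→A. Donor and receiver sampled, concentration by LC−MS/MS; Papp calculated; efflux ratio = Papp B→A / Papp A→B.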

Cytochrome P450 3A4, sequence (P08684 whole entry): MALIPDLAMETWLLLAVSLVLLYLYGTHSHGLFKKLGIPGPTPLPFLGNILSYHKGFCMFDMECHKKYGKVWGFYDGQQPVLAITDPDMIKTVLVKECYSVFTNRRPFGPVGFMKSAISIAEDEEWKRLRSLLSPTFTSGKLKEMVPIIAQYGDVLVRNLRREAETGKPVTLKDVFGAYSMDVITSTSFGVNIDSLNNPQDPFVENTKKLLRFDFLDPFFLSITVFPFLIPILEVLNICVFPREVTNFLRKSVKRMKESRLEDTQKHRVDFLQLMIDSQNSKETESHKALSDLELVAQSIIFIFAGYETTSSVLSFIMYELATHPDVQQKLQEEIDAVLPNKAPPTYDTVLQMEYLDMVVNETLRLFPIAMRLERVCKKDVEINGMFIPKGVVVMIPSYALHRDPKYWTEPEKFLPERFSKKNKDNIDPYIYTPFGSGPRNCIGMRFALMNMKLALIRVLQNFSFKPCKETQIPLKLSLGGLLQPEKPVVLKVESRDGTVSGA

Compound: CC1(C)CC[C@]23CC[C@@]4(C)[C@]5(C)CC[C@H]6C(C)(C)C(=O)C(C#N)=C[C@]6(C)C5=CC(=O)[C@@]4([C@@H]2C1)N(C1CCCCC1)C3=O
- Activity [1]: Non-toxic
- Activity [2]: Non-toxic
- IC50 [3]: 380 nM
- Activity [4]: Toxic
- IC50 [5]: 932 nM
- IC50 [6]: 330 nM
- Activity [7]: Non-toxic
- inhibition [8]: Active
- survival at 14 day [9]: 63%
- survival at 14 day [10]: 25%
- Activity [11]: Non-toxic
- Activity [12]: 56%
- Activity [13]: inactive
- Activity [14]: Non-toxic
- Activity [15]: Non-toxic
- inhibition [16]: Active
- Activity [17]: Non-toxic
- LD50 at 336 h [18]: 541 mg/kg
- IC50 [19]: 460 nM
- Activity [20]: 25%
- Activity [21]: Non-toxic
- Activity [22]: Non-toxic
- IC50 [23]: 6.09 µM
- Activity [24]: 22%
- Activity [25]: Toxic
- half-life [26]: 39 min
- Activity [27]: Non-toxic
- Activity [28]: Non-toxic
- Papp A→B at 0.5 h, 0.5 µM [29]: 0.045 ×10⁻⁶ cm/s
